CHO parental Ca – counter-screen for OX1R antagonists: effect in parental CHO cells. parental CHO-K1, ATP-induced calcium, Fluo-8 fluorescence. inhibition, % at 5.6 µM. 330,000 compounds, 0.63% hits. AID 463079;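 active = inhibition above that plate's mean sample inhibition plus 3 SD, cut at about 26% in these data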
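material = parental CHO cells | also added = ATP as calcium-mobilizing challenge | dosing = single point at 5.6 µM | detection = intracellular calcium via Fluo-8 no-wash fluorescent dye | read-out = % inhibition | benchmarks = low control ATP plus DMSO, high control DMSO only | repeats = one well per compound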
GPR7 antagonist – human neuropeptides B/W receptor 1 antagonism; P48145; GPR7-expressing cells, fluorescence antagonist assay; inhibition, % at 4.4 µM; 290,000 compounds, 1.1% hits; AID 1861; in the data active = inhibition above about 16%, passing the limit was not always enough;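 also: cells stimulated with the agonist NPW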
Target sequence (P48145 whole entry, looked up): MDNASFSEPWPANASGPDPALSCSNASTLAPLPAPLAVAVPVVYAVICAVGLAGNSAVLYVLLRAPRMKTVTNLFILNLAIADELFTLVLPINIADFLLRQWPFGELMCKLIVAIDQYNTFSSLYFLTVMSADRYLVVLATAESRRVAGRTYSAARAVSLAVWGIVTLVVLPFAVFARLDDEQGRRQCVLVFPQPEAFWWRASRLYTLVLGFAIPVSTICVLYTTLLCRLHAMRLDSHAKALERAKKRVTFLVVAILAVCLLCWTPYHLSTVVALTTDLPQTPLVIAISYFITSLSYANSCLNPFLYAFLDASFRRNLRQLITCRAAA
OX1R antag-1 – human HCRTR1 antagonism. O43613. 330,000 compounds, 0.43% hits. CHO/OX1R cells, Fluo-8 calcium fluorescence, orexin A. inhibition, % at 5 µM;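 active = inhibition above its plate's threshold, mean inhibition of all tested compounds on the plate plus 3 SD, cut at about 37% in these data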
OX1R antag-2 – OX1R (human) antagonism; OX1R-expressing cells, FRET antagonist read-out; inhibition, % at 6.6 µM; 330,000 compounds, 1.8% hits; AID 485270; in the data active = inhibition mostly above about 38%, no sharp cut-off; inactive = mostly below about 40%
GalR3 antagonist – human GalR3 antagonism; HEK293 GalR3-CNG cAMP membrane potential fluorescence; galR3 body fused to GalR1 C-terminus; inhibition, % at 3 µM; 360,000 compounds, 0.44% hits;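 active = inhibition above the screen-wide average plus 3 SD, cut at about 13% in these data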;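 also: forskolin and galanin both at EC90 stimulate the cells; cAMP rise reported by CNG channel membrane potential dye signal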
Hits are given with their value; n = inactive; x = no result shown. Most compounds without a hit are left out; they make up all but 3.1% or so of the library.

SMILES	CHO parental Ca	GPR7 antagonist	OX1R antag-1	OX1R antag-2	GalR3 antagonist
COc1ccc(C(=S)Nc2ccc(C)cc2)cc1	73	n	n	n	n
O=C(NCCO)c1ccc2c3n(nc2c1)-c1ccc(Cl)cc1CO3	n	x	n	n	n
Cn1c(SCC2CCCO2)nnc1-c1ccc([N+](=O)[O-])cc1 (stereo not given)	n	n	n	41.5	n
Cc1ccc([C@H]2C[C@@H](n3cc(COC(=O)c4ccccc4)nn3)[C@H](O)CN2C(=O)c2cccs2)cc1	x	x	x	x	n
CC(CCc1ccccc1)NC(=O)CCCn1ncn2c(cc3occc32)c1=O (stereo not given)	n	n	n	n	n
Nc1c(C(=O)Nc2nccs2)sc2nc(-c3cccs3)cc(C(F)(F)F)c12	41.6	n	47.1	n	n
O=C(Nc1ccc(Cl)c(Cl)c1)Nc1ccccc1NS(=O)(=O)c1cccs1	35	n	n	n	n
CC(C)C(NS(=O)(=O)c1cccc2nsnc12)C(=O)NCc1ccco1 (stereo not given)	n	n	n	n	n
COc1ccc(CCN(C)C(=O)c2cc(-c3ccccc3)nc3ccc(C)cc23)cc1OC	n	n	n	70	n
N#CC1(NC(=O)COC(=O)c2cc([N+](=O)[O-])ccc2N2CCCC2)CCCCC1	n	x	n	n	n
CCC(C)(C)c1nnc(NC(=O)C2CC(=O)N(CCc3ccc(F)cc3)C2)s1 (stereo not given)	n	n	n	n	n
Cc1nnc(SCC(=O)N2CCc3ccccc32)s1	n	16	n	n	n
CCN(CC)c1ccc(NC(=O)c2c(C)noc2C)cc1	n	n	n	n	n
CN1CCN(S(=O)(=O)c2cccc3nsnc23)CC1	n	n	n	40	n
COc1cccc(OCC(=O)N(Cc2nc(-c3ccc(Cl)cc3)no2)C(C)C)c1	n	n	n	46.7	n
CCOC(=O)C1=C(CC)Nc2ccccc2N=C1NC(=O)c1cc(C)on1	n	x	n	n	n
COC(=O)CC1C(=O)NCCN1C(=O)CSc1nc2ccc([N+](=O)[O-])cc2s1 (stereo not given)	n	n	n	71	n
Cc1ccnc(NC(=O)c2cc3ccccc3o2)c1	n	x	n	52.7	n
Cc1nn(-c2ccccc2)c(Cl)c1/C=N/NC(=O)c1ccco1	n	n	n	44.8	n
O=C(Nc1ccccc1)NC1CCCCCCC1	n	x	n	n	n
O=C(COc1ccc(OCc2ccccc2)cc1)NC1CCOC1=O (stereo not given)	37.9	n	n	n	n
COc1ccc(C2C3=C(CC(c4ccco4)CC3=O)Nc3ccccc3N2C(C)=O)cc1 (stereo not given)	n	n	n	n	n
O=c1[nH]cnc2sc3c(c12)CCC3	n	n	n	n	n
O=C(Nc1ccc(N2CCCCC2)cc1)C1CCCN1S(=O)(=O)c1ccc(F)cc1 (stereo not given)	n	x	n	n	n
CNC(=O)C(=O)NCC1OCCN1S(=O)(=O)c1ccc([N+](=O)[O-])cc1 (stereo not given)	n	n	n	72	n
SMILES	CHO parental Ca	GPR7 antagonist	OX1R antag-1	OX1R antag-2	GalR3 antagonist
COc1cccc(-n2nc(C#N)c(Cl)cc2=O)c1	x	41.3	x	x	n
Cc1onc(-c2ccccc2)c1NC(=O)Nc1c(-c2ccccc2)noc1C	n	n	n	51.1	n
O=C(N/N=C/C=C/c1ccccc1[N+](=O)[O-])c1cccnc1	n	n	n	47	n
COc1cc(-c2cc(=O)c3ccccc3o2)ccc1O	n	n	n	n	n
COc1cccc(C(=O)N[C@H](C(=O)N2CCC[C@H]2C(=O)NCCc2ccccc2Cl)c2ccccc2)c1	x	x	x	x	n
COC(=O)c1c(NC(=O)c2ccccc2)sc2c1CC(C)(C)NC2(C)C	n	n	n	n	n
O=C(Nc1ccc(Br)cc1)NC1CCCCCCC1	40.1	n	n	n	n
Cc1noc(C)c1-c1ccc(C(=O)N2CCN(C)CC2)c2occc12	x	x	x	x	n
COC(=O)[C@@H](Cc1ccc(O)cc1)NC(=O)[C@H]1O[C@@H](n2cnc3c(=O)[nH]c(N)nc32)[C@H](O)[C@@H]1O	x	x	x	x	n
COc1cc(CNCCO)cc(Cl)c1OCc1ccc(Cl)cc1Cl	n	58	n	n	n
CCOC(=O)c1c(NC(=O)C(C)N2CCN(C(=O)c3ccco3)CC2)sc2c1CCCC2 (stereo not given)	59.8	n	65.8	n	n
